Bioassay records: PubChem, Johns Hopkins Ion Channel Center
KCNK3 inh = human KCNK3 channel inhibition, primary screen. CHO-KCNK3 thallium flux, FluxOR fluorescence; stronger effect = lower value. B-score at 10 µM. 0.84% of 340,000 active. AID 602410;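 active = B-score under library mean minus 4 SD, starting fluorescence ratio at most library mean plus 5 SD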;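 note: more negative B-score means stronger inhibition of thallium flux through KCNK3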
Target sequence (O14649 whole entry, looked up): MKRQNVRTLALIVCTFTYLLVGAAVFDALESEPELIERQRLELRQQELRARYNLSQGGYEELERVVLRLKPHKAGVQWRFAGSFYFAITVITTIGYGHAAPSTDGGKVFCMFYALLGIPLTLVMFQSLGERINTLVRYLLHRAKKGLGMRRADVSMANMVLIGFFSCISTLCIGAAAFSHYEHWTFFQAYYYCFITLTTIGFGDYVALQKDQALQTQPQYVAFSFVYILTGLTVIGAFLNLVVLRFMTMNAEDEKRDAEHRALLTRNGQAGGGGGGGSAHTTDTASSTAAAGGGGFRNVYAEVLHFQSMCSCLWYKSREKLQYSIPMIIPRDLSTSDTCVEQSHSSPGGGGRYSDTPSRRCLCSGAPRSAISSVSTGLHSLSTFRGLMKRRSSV
KCNQ1 pot = potentiators or activators of human KCNQ1 potassium channel; P51787; CHO-K1 KCNQ1, thallium flux FluxOR fluorescence; stronger effect = higher value; B-score at 10 µM; 0.35% of 310,000 active;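 active = fluorescence ratio B-score, a plate-corrected score, at least three library SD, with initial intensity B-score within 5 SD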
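Material: CHO-K1 cells stably expressing KCNQ1. Medium: assay buffer for compound exposure, DMSO matched across wells. Reagent: K+/Tl+ depolarizing stimulus. Compound dosing: single-concentration screen. Times: 37 °C overnight plating, 90-min dark dye load, 20-min compound pretreatment. Technique: FluxOR Tl+ flux fluorescence.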
Kir21 inh = inhibitors of mouse Kir2.1 inward-rectifier potassium channel | P35561 | HEK293-Kir2.1, FluxOR thallium flux fluorescence; stronger effect = lower value | B-score at 10 µM | 0.85% of 310,000 active;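 active = fluorescence ratio B-score at or below minus 3 SD of library scores, with starting-brightness B-score within 2 SD, cut at about -4.2 in these data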;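 note: channel flux triggered by added potassium and thallium sulfate stimulus; B-score of peak minus minimum fluorescence over baseline after thallium stimulus; more negative B-score means stronger Kir2.1 block with less thallium influx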
KCNQ1 block = human KCNQ1 channel inhibition; CHO-K1 KCNQ1, FluxOR thallium flux fluorescence; stronger effect = higher value; P51787; 1.3% of 310,000 active; B-score at 10 µM; AID 2642;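 active = compounds whose thallium flux B-score, printed positive for inhibition, exceeds three library SD while starting fluorescence stays within three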;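 note: channel opened by potassium depolarization with thallium stimulus after 20 min compound exposure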
hERG rescue = hERG (human) protection from proarrhythmic block | Q12809 | CHO-hERG, FluxOR thallium flux, dofetilide IC70 present | AID 1511 | 0.51% of 310,000 active | activation (rescue from dofetilide block), less the hit threshold, % at 10 µM;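 active = activation above the mean of controls blocked by dofetilide plus 5 SD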;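 note: thallium influx through hERG after potassium depolarization seen as dye fluorescence rise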
KCNK9 block = blocks the human KCNK9 two-pore domain potassium channel; HEK293 KCNK9, FluxOR thallium flux fluorescence; stronger effect = lower value; B-score at 10 µM; 1.2% of 310,000 active;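 active = ratio B-score over 3 SD below the library mean, with starting fluorescence within 5 SD of its mean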;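 note: negative B-score means less thallium flux so channel inhibition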
Active calls of the source: *; i = inactive; . = no result shown. Sampled rows, rich in hits. Any-hit rate of the full collection: about 3.7%.

SMILES | KCNK3 inh | KCNQ1 pot | Kir21 inh | KCNQ1 block | hERG rescue | KCNK9 block
Cc1cc(C)c(Cc2c(C)nc3c(C(=O)NCc4ccco4)cnn3c2C)c(C)c1 | i | i | 0.01 | i | -16 | -7.3*
CCOC(=O)c1cnc2c(OC)cccc2c1Oc1ccccc1 | i | i | -7.9* | i | -7 | i
COc1cc(/C=C2\SC(=S)NC2=O)ccc1OS(=O)(=O)c1ccccc1 | . | 26* | 0.04 | i | -12 | i
COc1ccc(Br)cc1CN(C)CC(=O)Nc1cccc(S(N)(=O)=O)c1 | i | i | -4.6* | i | -9 | i
CCOc1ccc(-c2cnc(NCc3cccc4ccccc34)n2CCOC)cc1 | -9.5* | i | -1.6 | 10* | -30 | i
CCCn1c(-c2cccs2)nc2ccccc21 | i | i | -0.43 | i | -8 | i
COc1ccc(C(C(=O)NC2CCCC2)N(Cc2ccccc2)C(=O)c2nsc(Cl)c2Cl)cc1 (stereo unspecified) | i | i | -1.2 | i | -7 | i
O=C(NC(=S)Nc1nc(-c2ccccc2)cs1)c1ccco1 | i | 30* | -0.15 | i | 25* | i
CC(C)(C)n1cn[nH]c1=S | i | i | 1.4 | i | -3 | i
O=C(NCC(=O)N(c1ccccc1F)C(C(=O)NC1CCCC1)c1cccnc1)c1ccco1 (stereo unspecified) | i | i | 0.15 | i | -11 | i
Cc1ccc(Cn2c(O)c(N=NC(=S)Nc3ccccc3F)c3cc(S(=O)(=O)N4CCOCC4)ccc32)cc1 | i | i | -0.33 | i | 5.7* | i
O=C(Nc1ccc(S(=O)(=O)N2CCCCC2)cc1)c1ccc(CN2CCc3ccccc3C2)cc1 | i | i | 0.67 | 6* | -11 | i
COc1ccc(CCNC(=O)CSc2nnc(-c3ccco3)c(-c3ccco3)n2)cc1OC | . | i | -0.57 | i | -4 | i
COc1ccc(/C=C/C(=O)NC(=S)NNC(=O)c2cccs2)cc1 | i | i | 1.6 | i | 16* | i
CCCNC(=O)c1onc(CSc2cccc(OC)c2)c1C(=O)NCCC | i | i | -0.66 | i | -5 | i
O=C(Nc1nc(-c2ccc(S(=O)(=O)N3CCCC3)cc2)cs1)c1cccs1 | -11* | . | . | . | . | .
OC(COc1ccc(Cl)cc1Cl)CN1CCc2ccccc2C1 (stereo unspecified) | i | i | -15* | i | -10 | i
O=C(Cc1ccc(F)cc1)Nc1ccccc1Sc1ccccc1 | i | i | -6.3* | i | -3 | i
O=C(CSc1ncnc2scc(-c3ccc(Cl)cc3)c12)NCc1ccc2c(c1)OCO2 | -9.9* | i | 0.86 | i | -6 | i
O=C(COC(=O)c1ccc(O)cc1O)Nc1ccc2c(c1)OCCO2 | i | . | . | . | . | .
CC1(C)CC(N(Cc2ccc(F)cc2)C(=O)c2ccc(F)cc2)CCO1 (stereo unspecified) | i | i | -0.56 | i | -4 | i
N#Cc1ccc(CN2CCN(C(=O)CC(NC(=O)c3ccccc3)c3ccccc3)CC2)cc1 (stereo unspecified) | i | i | 0.05 | i | -8 | i
CCCCCN(C(=O)CCC(=O)OC(C)C(=O)c1ccc(Cl)cc1)c1c(N)n(CCCC)c(=O)[nH]c1=O (stereo unspecified) | i | i | -0.61 | i | -17 | i
COc1ccc(CN(C)C(=O)COC(=O)c2ccc(-c3ccccc3)cc2)c(OC)c1OC | -9.3* | . | . | . | . | .
O=C(N/N=C/c1cn(-c2ccccc2)nc1-c1cc2ccccc2o1)c1cccnc1 | i | i | -1.4 | 6* | -13 | i
SMILES | KCNK3 inh | KCNQ1 pot | Kir21 inh | KCNQ1 block | hERG rescue | KCNK9 block
COCC1CCCCN1C(=O)c1cc(COc2ccc3ncccc3c2)on1 (stereo unspecified) | i | i | -0.65 | i | -14 | i
COC1=CC(=O)C(O)=C(CCCCCCC/C=C/CCCCCCCC2=C(O)C(=O)C=C(OC)C2=O)C1=O | i | i | -3.1 | 10* | -6 | i
Cc1cc(SCC(=O)c2ccc3c(c2)OCO3)nc2ccccc12 | i | i | -3.3 | i | -13 | i
O=c1c2ccccc2nc(SCc2ccc([N+](=O)[O-])cc2)n1-c1ccccc1 | i | i | 0.37 | i | -13 | -7.7*
CCOc1ccc(-c2c(=O)n(OCC)c3ccccc3[n+]2[O-])cc1 | i | i | -0.69 | i | -4 | i
CSC(=S)N/N=C/c1ccc(N(C)C)cc1 | i | 9* | 1.1 | i | -11 | i
CCc1ccc(NC(=S)Nc2cc(C(=O)O)ccc2N2CC3CC(C2)c2cccc(=O)n2C3)cc1 (stereo unspecified) | i | i | 0.02 | i | -12 | i
C=CCn1c(O)c(N=NC(=S)Nc2ccc(OC)cc2)c2ccccc21 | i | 17* | -5.3* | i | 3 | i
NS(=O)(=O)c1ccc(NC(=O)CSc2nc3ccccc3nc2N2CCOCC2)cc1 | i | i | -1.6 | i | -8 | i
COc1ccc(C(=O)NC(=S)NNC(=O)c2cccc(C)c2)cc1 | i | 62* | 1.7 | i | -5 | i
CC(C)OC(=O)CC(=O)CSc1nc2c(c(-c3cccs3)c1C#N)CCC2 | i | i | 1.1 | i | -6 | i
CC1(C)Cc2cccc(OCC(=O)OCC(=O)c3ccccc3)c2O1 | i | . | . | . | . | .
COc1ccc(Cn2c(SCC(=O)NCc3ccco3)nc3ccsc3c2=O)cc1 | i | i | -0.02 | i | -3 | i
Cc1onc(-c2ccccc2)c1C(=O)Nc1sc2c(c1C#N)CCC2 | i | i | 1.6 | i | -12 | i
Cc1cccc(N2C(=O)/C(=C\c3ccc(OC(F)F)cc3)c3ccccc3C2=O)c1 | i | i | -4.3* | i | -3 | i
Cc1cc(C)c(OCCCCN2CCC(C)CC2)c(Br)c1 | i | i | -5.5* | i | -10 | i
Cc1cccc(C(=O)N2CCCC(N3CCN(c4ccccc4F)CC3)C2)n1 (stereo unspecified) | i | i | -0.04 | i | -10 | i
Cc1ccccc1NC(=O)CCN1CCCCCC1 | i | i | 0.54 | i | 4.8* | i
CSc1nc2[nH]c(=O)n(O)c(=O)c2n1Cc1ccccc1 | i | . | . | . | . | .
O=C(N/N=C/c1ccc(Sc2ccccn2)o1)c1cc2ccccc2cc1O | i | 18* | 1.7 | i | 1 | i
CCc1ccc(NC(=O)c2cc3c(C)nc4ccccc4c3o2)cc1 | i | i | -0.38 | 6* | -12 | i
Cc1ccc(C(=O)N2[C@@H]3CN(C)C(=O)[C@@]2(Cc2ccccc2)[C@H]2C(=O)N(C)C(=O)[C@@H]32)cc1 | i | . | . | . | . | .
O=C(CN(C(=O)c1ccc(Cl)cc1)C1CCCCC1)Nc1ccc(Cl)c([N+](=O)[O-])c1 | i | i | -1.5 | i | -8 | i
